Results: ChEMBL document CHEMBL2380260, “Structure-activity relationship of N,N'-disubstituted pyrimidinetriones as Ca(V)1.3 calcium channel-selective antagonists for Parkinson's disease” (J Med Chem, 2013)

Key:
[1] = target: Voltage-dependent L-type calcium channel subunit alpha-1C (Oryctolagus cuniculus, UniProt P15381); assay: Antagonist activity at rabbit CaV1.2alpha1C transfected in HEK293 cells by FLIPR assay; assay type: cell-based
In short: (§1)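 HEK293 cells stably expressing the L-type channel (rat CaV1.3 α1D with all alternative splice sites, or rabbit CaV1.2 α1C), each co-expressed with rat β3 and α2δ-1 subunits. Cells plated at 4 × 10⁴ cells/well and cultured in DMEM with 10% FBS for 4 days. Calcium influx read by Fluo-8 no-wash dye fluorescence on FLIPR Tetra. IC50 from triplicate percent-inhibition data fitted to a one-site sigmoidal model.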

[2] = Selectivity ratio of IC50 for rabbit CaV1.2alpha1C to IC50 for rat CaV1.3alpha1D
In short: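 Selectivity is defined as […] the ratio of the CaV1.2 IC50 to the CaV1.3 IC50. Both IC50s come from the Fluo-8 FLIPR calcium influx assay in stably transfected HEK293 cells, each run in triplicate and fitted to a one-site sigmoidal model.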

[3] = target: Voltage-dependent L-type calcium channel subunit alpha-1D (Rattus norvegicus, UniProt P27732); assay: Antagonist activity at rat CaV1.3alpha1D transfected in HEK293 cells by FLIPR assay; assay type: cell-based; in short: as §1
Sequence of Voltage-dependent L-type calcium channel subunit alpha-1D (P27732 whole entry): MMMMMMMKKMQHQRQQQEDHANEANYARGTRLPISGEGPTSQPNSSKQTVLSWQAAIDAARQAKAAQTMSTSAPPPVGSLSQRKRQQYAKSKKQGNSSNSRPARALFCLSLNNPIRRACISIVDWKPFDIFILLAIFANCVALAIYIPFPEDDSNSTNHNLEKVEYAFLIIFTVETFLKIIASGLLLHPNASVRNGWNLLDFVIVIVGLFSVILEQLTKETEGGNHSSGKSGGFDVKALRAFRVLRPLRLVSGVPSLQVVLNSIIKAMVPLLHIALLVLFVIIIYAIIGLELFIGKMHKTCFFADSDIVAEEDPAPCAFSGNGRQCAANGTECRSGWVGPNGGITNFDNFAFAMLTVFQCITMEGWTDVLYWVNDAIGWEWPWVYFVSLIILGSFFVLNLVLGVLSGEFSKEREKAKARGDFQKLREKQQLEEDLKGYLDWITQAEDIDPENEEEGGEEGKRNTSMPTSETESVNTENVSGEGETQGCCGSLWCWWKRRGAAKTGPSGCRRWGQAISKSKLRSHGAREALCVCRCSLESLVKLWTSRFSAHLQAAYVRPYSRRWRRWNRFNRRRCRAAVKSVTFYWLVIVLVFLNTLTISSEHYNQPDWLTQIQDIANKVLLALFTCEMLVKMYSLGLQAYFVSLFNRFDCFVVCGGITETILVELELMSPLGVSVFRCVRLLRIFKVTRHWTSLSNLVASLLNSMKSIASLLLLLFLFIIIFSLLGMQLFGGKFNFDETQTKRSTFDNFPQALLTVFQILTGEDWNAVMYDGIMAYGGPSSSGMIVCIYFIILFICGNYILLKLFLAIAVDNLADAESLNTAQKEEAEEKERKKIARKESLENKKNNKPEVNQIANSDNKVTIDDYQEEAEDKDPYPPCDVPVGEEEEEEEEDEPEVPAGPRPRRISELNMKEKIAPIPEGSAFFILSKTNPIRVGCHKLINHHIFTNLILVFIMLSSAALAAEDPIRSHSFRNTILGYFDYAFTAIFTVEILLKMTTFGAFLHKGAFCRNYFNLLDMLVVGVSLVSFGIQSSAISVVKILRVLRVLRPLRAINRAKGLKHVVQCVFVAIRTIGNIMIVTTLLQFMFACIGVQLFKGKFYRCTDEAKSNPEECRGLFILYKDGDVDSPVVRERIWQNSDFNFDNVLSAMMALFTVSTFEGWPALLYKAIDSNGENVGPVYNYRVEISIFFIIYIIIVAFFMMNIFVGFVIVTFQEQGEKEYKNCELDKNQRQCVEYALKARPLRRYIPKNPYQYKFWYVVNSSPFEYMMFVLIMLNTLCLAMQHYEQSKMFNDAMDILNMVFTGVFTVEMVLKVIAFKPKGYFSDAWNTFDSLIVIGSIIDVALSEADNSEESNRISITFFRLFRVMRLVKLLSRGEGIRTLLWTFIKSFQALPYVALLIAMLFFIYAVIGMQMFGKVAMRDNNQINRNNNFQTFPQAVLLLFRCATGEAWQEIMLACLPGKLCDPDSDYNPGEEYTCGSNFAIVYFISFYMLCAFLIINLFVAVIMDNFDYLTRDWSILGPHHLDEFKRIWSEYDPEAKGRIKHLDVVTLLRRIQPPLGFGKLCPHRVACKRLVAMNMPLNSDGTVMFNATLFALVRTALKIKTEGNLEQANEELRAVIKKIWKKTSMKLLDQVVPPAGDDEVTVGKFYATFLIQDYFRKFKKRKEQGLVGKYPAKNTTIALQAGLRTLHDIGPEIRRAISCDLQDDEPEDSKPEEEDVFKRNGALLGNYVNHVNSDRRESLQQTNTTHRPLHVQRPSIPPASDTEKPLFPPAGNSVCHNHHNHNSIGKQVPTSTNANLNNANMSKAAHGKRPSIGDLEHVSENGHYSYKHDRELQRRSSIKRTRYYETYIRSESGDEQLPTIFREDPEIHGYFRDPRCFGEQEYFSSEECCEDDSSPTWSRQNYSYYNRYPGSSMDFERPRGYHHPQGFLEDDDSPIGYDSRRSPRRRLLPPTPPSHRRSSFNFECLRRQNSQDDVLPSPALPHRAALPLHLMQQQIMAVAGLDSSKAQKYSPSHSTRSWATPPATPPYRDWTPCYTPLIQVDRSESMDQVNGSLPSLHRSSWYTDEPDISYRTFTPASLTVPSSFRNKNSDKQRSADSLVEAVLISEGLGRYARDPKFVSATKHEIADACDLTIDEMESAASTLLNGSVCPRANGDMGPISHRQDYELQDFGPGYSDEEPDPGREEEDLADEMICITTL

Sequence of Voltage-dependent L-type calcium channel subunit alpha-1C (P15381 whole entry, canonical isoform): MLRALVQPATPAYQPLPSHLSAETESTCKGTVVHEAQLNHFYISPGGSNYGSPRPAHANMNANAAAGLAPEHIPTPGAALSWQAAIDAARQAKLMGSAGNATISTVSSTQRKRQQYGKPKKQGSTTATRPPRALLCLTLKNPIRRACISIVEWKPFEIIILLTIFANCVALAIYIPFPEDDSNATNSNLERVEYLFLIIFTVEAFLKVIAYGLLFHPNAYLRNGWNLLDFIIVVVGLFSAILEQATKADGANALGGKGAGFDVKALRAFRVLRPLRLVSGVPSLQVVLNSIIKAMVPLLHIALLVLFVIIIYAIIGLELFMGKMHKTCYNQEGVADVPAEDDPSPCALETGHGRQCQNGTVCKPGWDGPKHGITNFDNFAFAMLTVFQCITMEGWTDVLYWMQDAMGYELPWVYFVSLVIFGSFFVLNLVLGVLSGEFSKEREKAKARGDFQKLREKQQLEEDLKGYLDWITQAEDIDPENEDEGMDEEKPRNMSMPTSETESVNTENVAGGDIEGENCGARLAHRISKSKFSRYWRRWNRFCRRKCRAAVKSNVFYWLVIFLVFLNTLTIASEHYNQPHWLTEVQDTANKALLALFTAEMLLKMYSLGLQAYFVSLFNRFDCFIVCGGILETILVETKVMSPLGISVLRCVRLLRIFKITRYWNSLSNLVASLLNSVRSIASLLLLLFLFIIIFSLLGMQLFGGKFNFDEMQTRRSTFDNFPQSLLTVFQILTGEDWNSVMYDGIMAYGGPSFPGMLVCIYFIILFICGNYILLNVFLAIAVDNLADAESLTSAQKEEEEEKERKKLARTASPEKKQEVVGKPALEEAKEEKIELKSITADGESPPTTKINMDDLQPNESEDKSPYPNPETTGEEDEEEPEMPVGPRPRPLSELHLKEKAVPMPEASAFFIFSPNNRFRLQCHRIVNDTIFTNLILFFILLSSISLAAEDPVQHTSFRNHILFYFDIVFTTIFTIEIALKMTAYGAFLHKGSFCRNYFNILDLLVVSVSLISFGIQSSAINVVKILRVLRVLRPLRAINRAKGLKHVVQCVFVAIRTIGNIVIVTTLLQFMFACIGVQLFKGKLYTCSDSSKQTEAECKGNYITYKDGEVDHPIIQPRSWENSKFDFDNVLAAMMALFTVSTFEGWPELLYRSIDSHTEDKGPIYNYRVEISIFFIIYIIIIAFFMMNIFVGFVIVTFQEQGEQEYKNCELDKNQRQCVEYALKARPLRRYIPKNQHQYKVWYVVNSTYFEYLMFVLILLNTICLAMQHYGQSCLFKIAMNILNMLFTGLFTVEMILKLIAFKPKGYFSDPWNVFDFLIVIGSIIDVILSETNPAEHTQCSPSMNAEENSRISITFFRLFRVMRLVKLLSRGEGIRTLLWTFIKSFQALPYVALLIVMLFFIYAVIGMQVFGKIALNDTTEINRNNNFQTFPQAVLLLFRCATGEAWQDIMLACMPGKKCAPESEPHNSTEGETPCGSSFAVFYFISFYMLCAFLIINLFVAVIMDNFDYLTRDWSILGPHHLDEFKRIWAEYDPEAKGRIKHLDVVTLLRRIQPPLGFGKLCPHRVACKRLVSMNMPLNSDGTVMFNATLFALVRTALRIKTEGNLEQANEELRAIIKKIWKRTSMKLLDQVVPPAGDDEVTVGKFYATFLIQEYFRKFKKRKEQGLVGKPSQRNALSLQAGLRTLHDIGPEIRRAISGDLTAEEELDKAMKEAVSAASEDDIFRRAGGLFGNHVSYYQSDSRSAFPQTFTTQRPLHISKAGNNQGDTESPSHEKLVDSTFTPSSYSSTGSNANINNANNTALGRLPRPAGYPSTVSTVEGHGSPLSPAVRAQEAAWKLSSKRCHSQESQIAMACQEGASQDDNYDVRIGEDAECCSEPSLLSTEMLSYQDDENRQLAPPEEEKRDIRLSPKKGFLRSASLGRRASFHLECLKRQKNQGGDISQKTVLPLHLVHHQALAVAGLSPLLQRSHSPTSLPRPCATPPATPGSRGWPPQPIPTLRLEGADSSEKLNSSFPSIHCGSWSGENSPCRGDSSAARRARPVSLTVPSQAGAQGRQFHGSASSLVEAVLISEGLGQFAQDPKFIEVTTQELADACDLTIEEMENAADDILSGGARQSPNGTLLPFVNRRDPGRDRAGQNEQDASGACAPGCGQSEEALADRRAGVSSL

Which IC50 [1] does the source give for `CC(C)(CN1C(=O)CC(=O)N(C2CCCC2)C1=O)c1cccc(Cl)c1` here?
Its IC50 is 12.6 µM.

What about the Ratio IC50 [2] of the same molecule?
Its Ratio IC50 is 4.9.

What about the IC50 [3] of the same molecule?
The IC50 was 2.4 µM.

With `O=C1CC(=O)N([C@H]2C[C@H]3CC[C@@H]2C3)C(=O)N1CCc1cccc(Cl)c1` as the molecule, how does the IC50 [1] read?
The IC50 was greater than 100 µM.

And the Ratio IC50 [2]?
Its Ratio IC50 is greater than 29.

And the IC50 [3]?
The IC50 was 3.5 µM.

For `CC(CN1C(=O)CC(=O)N(C2CC3CCC2C3)C1=O)c1cccc(Cl)c1` (mixture of isomers), which IC50 [1] is on record?
The IC50 was 5.1 µM.

What about the Ratio IC50 [2] of the same molecule?
Its Ratio IC50 is 2.1.

What about the IC50 [3] of the same molecule?
Its IC50 is 2.4 µM.

With `C[C@@H]1CCC[C@@H]1N1C(=O)CC(=O)N(CCc2cccc(Cl)c2)C1=O` as the molecule, how does the IC50 [1] read?
The IC50 was 13 µM.

What about the Ratio IC50 [2] of the same molecule?
The Ratio IC50 was 2.3.

And the IC50 [3]?
Its IC50 is 5.5 µM.

Which IC50 [1] does the source give for `C[C@H](C1CCCCC1)N1C(=O)CC(=O)N(CCc2ccc(Cl)cc2)C1=O` here?
The IC50 was greater than 100 µM.

What about the Ratio IC50 [2] of the same molecule?
Its Ratio IC50 is greater than 12.

And the IC50 [3]?
The IC50 was 8.1 µM.

Which results are given for `O=C1CC(=O)N(C2CC3CCC2C3)C(=O)N1CCc1ccc(Cl)cc1` (mixture of isomers)?
IC50 [1]: 50 µM; Ratio IC50 [2]: 8.9; IC50 [3]: 5.6 µM

For `O=C(OCCc1cccc(F)c1)[C@H]1CC[C@@H](N2C(=O)CC(=O)N(CCc3cccc(Cl)c3)C2=O)C1`, which IC50 [1] is on record?
Its IC50 is 6.7 µM.

And the Ratio IC50 [2]?
The Ratio IC50 was 0.7.

And the IC50 [3]?
The IC50 was 9.7 µM.

What does the source list for `O=C1CC(=O)N(C2CCCC2)C(=O)N1CC(c1ccccc1)c1ccccc1`?
IC50 [1]: 8.1 µM; Ratio IC50 [2]: 1.6; IC50 [3]: 5.2 µM

With `CC1(C)CCC[C@H]1N1C(=O)CC(=O)N(CCc2cccc(Cl)c2)C1=O` as the molecule, how does the IC50 [1] read?
The IC50 was 4.7 µM.

What about the Ratio IC50 [2] of the same molecule?
Its Ratio IC50 is 1.9.

And the IC50 [3]?
Its IC50 is 2.5 µM.

With `COC(=O)C1=C(C)NC(=S)N(C(=O)OC(C)C)C1c1cccc([N+](=O)[O-])c1` (configuration not stated) as the molecule, how does the Ratio IC50 [2] read?
Its Ratio IC50 is less than 2.

Which IC50 [1] does the source give for `O=C1CC(=O)N(C2CCCC2)C(=O)N1CCc1ccc(Cl)c(Cl)c1` here?
The IC50 was 3.4 µM.

What about the Ratio IC50 [2] of the same molecule?
Its Ratio IC50 is 2.7.

What about the IC50 [3] of the same molecule?
Its IC50 is 1.2 µM.

For `O=C1CC(=O)N(C2CCCC2)C(=O)N1CCc1ccc(OCc2ccccc2)cc1`, which IC50 [1] is on record?
Its IC50 is 18.7 µM.

And the Ratio IC50 [2]?
Its Ratio IC50 is 0.5.

What about the IC50 [3] of the same molecule?
The IC50 was 34.1 µM.

What does the source list for `O=C1CC(=O)N(C2CCCC2)C(=O)N1CCCc1ccccc1`?
IC50 [1]: 21.9 µM; Ratio IC50 [2]: 2.9; IC50 [3]: 7.6 µM

Which Ratio IC50 [2] does the source give for `COc1ccc([C@@H]2Sc3ccccc3N(CCN(C)C)C(=O)[C@@H]2OC(C)=O)cc1` here?
The Ratio IC50 was less than 2.

With `C[C@H]1CCC[C@H]1N1C(=O)CC(=O)N(CCc2cccc(Cl)c2)C1=O` as the molecule, how does the IC50 [1] read?
The IC50 was 9.3 µM.

And the Ratio IC50 [2]?
The Ratio IC50 was 1.3.

What about the IC50 [3] of the same molecule?
The IC50 was 7.3 µM.

What does the source list for `O=C1CC(=O)N(C2CCCC2)C(=O)N1CCc1cc(C(F)(F)F)cc(C(F)(F)F)c1`?
IC50 [1]: 2.6 µM; Ratio IC50 [2]: 1.8; IC50 [3]: 1.4 µM

Which results are given for `CC1(C)CCC[C@@H]1N1C(=O)CC(=O)N(CCc2cccc(Cl)c2)C1=O`?
IC50 [1]: 3.5 µM; Ratio IC50 [2]: 1.6; IC50 [3]: 2.1 µM

Which results are given for `CCC1CCC(N2C(=O)CC(=O)N(CCc3cccc(Cl)c3)C2=O)C1` (configuration not stated)?
IC50 [1]: 15 µM; IC50 [3]: 7.3 µM

With `C[C@H]1CCC[C@@H]1N1C(=O)CC(=O)N(CCc2cccc(Cl)c2)C1=O` (racemic) as the molecule, how does the IC50 [1] read?
Its IC50 is 21 µM.

And the Ratio IC50 [2]?
The Ratio IC50 was 1.8.

What about the IC50 [3] of the same molecule?
The IC50 was 11 µM.

What does the source list for `C[C@H]1[C@H](N2C(=O)CC(=O)N(CCc3cccc(Cl)c3)C2=O)C[C@@H]2C[C@H]1C2(C)C`?
IC50 [1]: > 100 µM; IC50 [3]: > 100 µM

Which results are given for `O=C1CC(=O)N(C2CCCC2)C(=O)N1Cc1cccc(Cl)c1`?
IC50 [1]: 46.7 µM; IC50 [3]: 43 µM

Which results are given for `COC(=O)C(Cc1ccc(Cl)cc1)N1C(=O)CC(=O)N(C2CCCC2)C1=O` (configuration not stated)?
IC50 [1]: 13.4 µM; IC50 [3]: 7.5 µM

What does the source list for `O=C1CC(=O)N([C@@H]2C[C@@H]3CC[C@H]2C3)C(=O)N1CCc1cccc(Cl)c1`?
IC50 [1]: > 100 µM; Ratio IC50 [2]: > 50; IC50 [3]: 2 µM

Which IC50 [1] does the source give for `O=C1CC(=O)N(C2CCCC2)C(=O)N1CCC(c1ccccc1)c1ccccc1` here?
Its IC50 is 4.7 µM.

What about the IC50 [3] of the same molecule?
The IC50 was 4.1 µM.

With `C[C@@H](C1CCCCC1)N1C(=O)CC(=O)N(CCc2ccc(Cl)cc2)C1=O` as the molecule, how does the IC50 [1] read?
The IC50 was greater than 100 µM.

And the Ratio IC50 [2]?
The Ratio IC50 was greater than 12.

What about the IC50 [3] of the same molecule?
The IC50 was 8.3 µM.

For `COC(=O)C1=C(C)NC(C)=C(C(=O)OC(C)C)C1c1cccc2nonc12` (configuration not stated), which Ratio IC50 [2] is on record?
Its Ratio IC50 is less than 2.

Which IC50 [1] does the source give for `O=C1CC(=O)N(C2CCCC2)C(=O)N1CCc1ccc(-c2ccccc2)cc1` here?
Its IC50 is 5.4 µM.

And the IC50 [3]?
Its IC50 is 4.4 µM.

For `CC(=O)O[C@@H]1CCC[C@@H]1N1C(=O)CC(=O)N(CCc2cccc(Cl)c2)C1=O`, which IC50 [1] is on record?
Its IC50 is 23.4 µM.

What about the Ratio IC50 [2] of the same molecule?
Its Ratio IC50 is 0.6.

And the IC50 [3]?
The IC50 was 38.6 µM.

With `COC(=O)[C@H](Cc1ccccc1)N1C(=O)CC(=O)N(C2CCCC2)C1=O` as the molecule, how does the IC50 [1] read?
Its IC50 is greater than 100 µM.

What about the IC50 [3] of the same molecule?
The IC50 was greater than 100 µM.

Which IC50 [1] does the source give for `CCC(CC)N1C(=O)CC(=O)N(CCc2cccc(Cl)c2)C1=O` here?
Its IC50 is 25.5 µM.

And the IC50 [3]?
The IC50 was 11.7 µM.

What does the source list for `O=C1CC(=O)N([C@@H]2C[C@@H]3CC[C@H]2C3)C(=O)N1CCc1ccc(Cl)cc1`?
IC50 [1]: 54 µM; Ratio IC50 [2]: 11; IC50 [3]: 1.9 µM

Which IC50 [1] does the source give for `CC1(C)[C@@H]2CC[C@H](CN3C(=O)CC(=O)N(CCc4cccc(Cl)c4)C3=O)[C@H]1C2` here?
Its IC50 is 47 µM.

What about the IC50 [3] of the same molecule?
Its IC50 is 40 µM.

For `O=C1CC(=O)N([C@H]2CCNC2)C(=O)N1CCc1cccc(Cl)c1`, which IC50 [1] is on record?
Its IC50 is greater than 100 µM.

What about the IC50 [3] of the same molecule?
The IC50 was greater than 100 µM.

What does the source list for `O=C1CC(=O)N(C2CC3CCC2C3)C(=O)N1CCc1cc(C(F)(F)F)cc(C(F)(F)F)c1` (mixture of isomers)?
IC50 [1]: 3.8 µM; IC50 [3]: 1.8 µM

For `C[C@@H]1[C@@H](N2C(=O)CC(=O)N(CCc3cccc(Cl)c3)C2=O)C[C@H]2C[C@@H]1C2(C)C`, which IC50 [1] is on record?
Its IC50 is greater than 100 µM.

What about the IC50 [3] of the same molecule?
Its IC50 is greater than 100 µM.

Which IC50 [1] does the source give for `O=C1CC(=O)N([C@H]2C[C@H]3CC[C@@H]2C3)C(=O)N1CCc1ccc(Cl)cc1` here?
Its IC50 is 100 µM.

And the IC50 [3]?
Its IC50 is 2.1 µM.

For `O=C1CC(=O)N(C[C@H]2CCCO2)C(=O)N1CCc1cccc(Cl)c1`, which IC50 [1] is on record?
Its IC50 is 41 µM.

And the IC50 [3]?
Its IC50 is greater than 100 µM.

Which Ratio IC50 [2] does the source give for `COc1ccc(CCN(C)CCCC(C#N)(c2ccc(OC)c(OC)c2)C(C)C)cc1OC` (configuration not stated) here?
Its Ratio IC50 is less than 2.
